How the values were obtained:
[1] = target: Cystic fibrosis transmembrane conductance regulator (Homo sapiens, UniProt P13569, F508DEL); experiment: Potentiation of human CFTR F508del mutant expressed in mouse NIH-3T3 cells after 30 mins by fluorescent voltage sensing optical assay; type: cell-based, NIH3T3
In short: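 NIH-3T3 fibroblasts stably expressing human F508del-CFTR were held 16–24 h at 27 °C to correct misfolding. Cells were washed in NaCl/HEPES bath, pH 7.4, then loaded with voltage-sensing dyes plus compound for 30 min at room temperature. Cl−-free bath with forskolin was added once, and membrane potential change was read by fluorescence. EC50 is mean ± SD of at least three determinations.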

[2] = Half life in Sprague-Dawley rat at 2.49 mg/kg, iv; type: ADME, organism-based; design: dose 2.49 mg/kg, route intravenous; conditions: in vivo
In short: (§1)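 Animals (n = 3/group; male mouse, Sprague-Dawley rat, beagle dog, cynomolgus monkey) got a single iv dose in dimethyl isosorbide/ethanol/PEG400/D5W (10%/15%/35%/40%) at 1 mL/kg. Heparinized blood was drawn via an indwelling carotid cannula from predose to 48 h. Plasma was assayed by LC/MS/MS (LLOQ 1 ng/mL, linear 1–2500 ng/mL). Parameters came from noncompartmental analysis of mean profiles using measured doses.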

[3] = Volume of distribution at steady state in Sprague-Dawley rat at 2.49 mg/kg, iv; type: ADME, organism-based; design: dose 2.49 mg/kg, route intravenous; conditions: in vivo, read-out: Vdss; in short: as §1
[4] = Clearance in Sprague-Dawley rat at 2.49 mg/kg, iv; type: ADME, organism-based; design: dose 2.49 mg/kg, route intravenous; conditions: in vivo; in short: as §1
[5] = AUC (0 to infinity) in Sprague-Dawley rat at 2.49 mg/kg, iv; type: ADME, organism-based; design: time infinity, dose 2.49 mg/kg, route intravenous; conditions: plasma
In short: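 Male Sprague−Dawley rats, n = 3/group, single iv dose in dimethyl isosorbide/ethanol/PEG400/D5W (10%/15%/35%/40%) at 1 mL/kg. Carotid cannula blood at predose, 5, 15, 30, 45 min and 1, 2, 4, 6, 8, 12, 24, 36, 48 h. Plasma levels by LC/MS/MS (LLOQ 1 ng/mL, linear 1–2500 ng/mL). Noncompartmental analysis of mean profiles using measured doses.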

[6] = Oral bioavailability in Sprague-Dawley rat at 2.5 mg/kg; type: ADME, organism-based; conditions: in vivo
In short: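 Single oral dose, n = 3/group. Heparinized carotid-cannula blood was sampled at predose, 0.25, 0.5, 1, 1.5, 2, 4, 8, 12 and 24 h. Plasma levels were measured by LC/MS/MS (LLOQ 1 ng/mL). AUC and bioavailability were derived by noncompartmental analysis of mean concentration–time profiles against the iv arm.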

[7] = Clearance in Sprague-Dawley rat at 2.5 mg/kg, iv; type: ADME, organism-based; design: dose 2.5 mg/kg, route intravenous; conditions: in vivo; in short: as §1
[8] = Half life in beagle dog at 1 mg/kg, iv; type: ADME, organism-based, Canis lupus familiaris; design: dose 1 mg/kg, route intravenous; conditions: in vivo; in short: as §1
[9] = Volume of distribution at steady state in beagle dog at 1 mg/kg, iv; type: ADME, organism-based, Canis lupus familiaris; design: dose 1 mg/kg, route intravenous; conditions: in vivo, read-out: Vdss; in short: as §1
[10] = target: GABA-A receptor; benzodiazepine site (Homo sapiens); experiment: Binding affinity to GABAA receptor (unknown origin)
[11] = Clearance in beagle dog at 1 mg/kg, iv; type: ADME, organism-based, Canis lupus familiaris; design: dose 1 mg/kg, route intravenous; conditions: in vivo; in short: as §1
[12] = Volume of distribution at steady state in Sprague-Dawley rat at 2.5 mg/kg, iv; type: ADME, organism-based; design: dose 2.5 mg/kg, route intravenous; conditions: in vivo, read-out: Vdss; in short: as §1
[13] = Half life in Sprague-Dawley rat at 2.5 mg/kg, iv; type: ADME, organism-based; design: dose 2.5 mg/kg, route intravenous; conditions: in vivo; in short: as §1
[14] = Binding affinity to ligand-gated chloride channel (unknown origin); design: species or system Homo sapiens
[15] = tested on: Cystic fibrosis transmembrane conductance regulator (Homo sapiens), P13569 [F508del]; experiment: Potentiation of human CFTR F508del mutant expressed in mouse NIH-3T3 cells at 30 uM after 30 mins by fluorescent voltage sensing optical assay relative to VRT-532; type: cell-based; conditions: NIH3T3
Chain of Cystic fibrosis transmembrane conductance regulator (Homo sapiens), P13569 [F508del] (P13569 as listed by the source): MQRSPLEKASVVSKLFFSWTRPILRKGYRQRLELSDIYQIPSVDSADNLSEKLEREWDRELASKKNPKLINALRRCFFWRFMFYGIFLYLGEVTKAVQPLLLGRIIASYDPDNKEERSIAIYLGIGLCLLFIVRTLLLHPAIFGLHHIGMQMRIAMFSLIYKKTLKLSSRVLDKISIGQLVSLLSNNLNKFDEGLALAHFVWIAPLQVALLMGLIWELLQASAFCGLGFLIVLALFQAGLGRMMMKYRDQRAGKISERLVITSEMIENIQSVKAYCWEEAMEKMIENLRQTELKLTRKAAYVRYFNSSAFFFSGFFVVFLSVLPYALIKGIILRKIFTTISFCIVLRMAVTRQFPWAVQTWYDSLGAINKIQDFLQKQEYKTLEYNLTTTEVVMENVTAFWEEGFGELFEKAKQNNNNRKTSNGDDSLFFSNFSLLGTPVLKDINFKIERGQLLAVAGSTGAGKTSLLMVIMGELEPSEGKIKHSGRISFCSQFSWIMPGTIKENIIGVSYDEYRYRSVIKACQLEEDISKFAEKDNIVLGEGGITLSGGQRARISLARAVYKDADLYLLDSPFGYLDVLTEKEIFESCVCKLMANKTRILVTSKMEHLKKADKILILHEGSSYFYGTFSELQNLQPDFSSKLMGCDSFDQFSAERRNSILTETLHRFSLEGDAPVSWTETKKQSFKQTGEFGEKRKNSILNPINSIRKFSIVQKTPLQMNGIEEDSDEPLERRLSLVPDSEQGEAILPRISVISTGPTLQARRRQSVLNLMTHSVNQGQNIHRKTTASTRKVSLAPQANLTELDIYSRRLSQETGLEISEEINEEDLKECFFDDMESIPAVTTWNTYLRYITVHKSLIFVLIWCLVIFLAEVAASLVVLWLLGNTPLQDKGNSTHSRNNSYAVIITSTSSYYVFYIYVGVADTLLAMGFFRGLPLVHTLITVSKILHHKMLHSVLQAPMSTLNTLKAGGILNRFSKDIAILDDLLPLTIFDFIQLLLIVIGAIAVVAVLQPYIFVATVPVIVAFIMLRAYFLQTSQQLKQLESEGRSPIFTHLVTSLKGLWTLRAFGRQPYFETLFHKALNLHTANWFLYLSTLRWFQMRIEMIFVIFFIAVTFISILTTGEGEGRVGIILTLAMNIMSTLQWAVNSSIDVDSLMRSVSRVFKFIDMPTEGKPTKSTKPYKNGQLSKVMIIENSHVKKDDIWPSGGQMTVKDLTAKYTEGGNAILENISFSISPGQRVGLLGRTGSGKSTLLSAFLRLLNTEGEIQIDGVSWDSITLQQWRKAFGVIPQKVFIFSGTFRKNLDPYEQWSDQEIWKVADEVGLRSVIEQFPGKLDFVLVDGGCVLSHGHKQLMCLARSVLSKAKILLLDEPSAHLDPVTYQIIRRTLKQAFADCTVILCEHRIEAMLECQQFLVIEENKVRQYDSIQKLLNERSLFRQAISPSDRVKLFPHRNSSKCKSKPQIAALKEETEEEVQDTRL
In short: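 Same F508del-CFTR NIH-3T3 membrane-potential assay: 27 °C correction for 16–24 h, dye plus compound for 30 min at room temperature, then forskolin in Cl−-free bath. Compounds below 50% activity at 30 μM were not titrated. Their response at 30 μM is given as % of VRT-532.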

Chain of Cystic fibrosis transmembrane conductance regulator (P13569 as listed by the source): as above

Row | SMILES | EC50 [1] [nM] | Activity [15] [%] | also measured
1 | CCc1cc2cc[nH]c2cc1NC(=O)c1c[nH]c2ccccc2c1=O | 20 | – | –
2 | CCCc1ccc(NC(=O)c2c[nH]c3ccccc3c2=O)cc1N | 400 | – | –
3 | O=C(Nc1ccc2[nH]ccc2c1)c1c[nH]c2ccccc2c1=O | 6100 | – | –
4 | COC(=O)Nc1cc(NC(=O)c2c[nH]c3ccccc3c2=O)ccc1C(C)(C)C | 3500 | – | –
5 | CC(C)(C)c1cc2cc[nH]c2cc1NC(=O)c1c[nH]c2ccccc2c1=O | 11 | – | half-life [2]: 2.9 h; Vd [3]: 3.3 L/kg; clearance [4]: 15.8 mL/min/kg; AUC(0-inf) [5]: 2640 ng·h/mL
6 | CCc1ccccc1NC(=O)c1c[nH]c2ccccc2c1=O | 200 | – | –
7 | O=C(Nc1ccc2cc[nH]c2c1)c1c[nH]c2ccccc2c1=O | 100 | – | bioavailability [6]: 11%; clearance [7]: 28 mL/min/kg; half-life [8]: 0.9 h; Vd [9]: 1.6 L/kg; IC50 [10]: 100 nM; clearance [11]: 17 mL/min/kg; Vd [12]: 2.4 L/kg; half-life [13]: 1.3 h; IC50 [14]: 100 nM
8 | CC(=O)Nc1cc(NC(=O)c2c[nH]c3ccccc3c2=O)ccc1C(C)(C)C | – | 24 | –
9 | CC(C)(C)c1ccc(NC(=O)c2c[nH]c3ccccc3c2=O)cc1CN | – | 20 | –
10 | Nc1cccc(NC(=O)c2c[nH]c3ccccc3c2=O)c1 | 6900 | – | –
11 | O=C(Oc1ccc2cc[nH]c2c1)c1c[nH]c2ccccc2c1=O | – | 19 | –
12 | CC(C)c1ccccc1NC(=O)c1c[nH]c2ccccc2c1=O | 200 | – | –
13 | O=C(c1cnc2ccccc2c1)N(Cc1ccccc1)Cc1ccccc1 | 16000 | – | –
14 | CCc1ccc(NC(=O)c2c[nH]c3ccccc3c2=O)cc1 | 800 | – | –
15 | O=C1Cc2ccc(NC(=O)c3c[nH]c4ccccc4c3=O)cc2N1 | – | 21 | –
16 | O=C(c1cnc2ccccn2c1=O)N(Cc1ccccc1)Cc1ccccc1 | – | 10 | –
17 | Cc1ccc(NC(=O)c2c[nH]c3ccccc3c2=O)cc1N | 6000 | – | –
18 | O=C(c1c[nH]c2ccccc2c1=O)N(Cc1ccccc1)Cc1ccccc1 | 2100 | – | –
19 | Cn1cc(C(=O)N(Cc2ccccc2)Cc2ccccc2)c(=O)c2ccccc21 | – | 37 | –
20 | CC(C)c1ccc(NC(=O)c2c[nH]c3ccccc3c2=O)cc1 | 200 | – | –
21 | O=C(Nc1ccc2ccccc2c1)c1c[nH]c2ccccc2c1=O | 800 | – | –
22 | CC(C)(C)c1ccc(NC(=O)c2c[nH]c3ccccc3c2=O)cc1 | 100 | – | –
23 | O=C(Nc1ccc2nc[nH]c2c1)c1c[nH]c2ccccc2c1=O | – | 12 | –
24 | O=C(Nc1ccc2cc[nH]c2n1)c1c[nH]c2ccccc2c1=O | – | 13 | –

— ChEMBL document CHEMBL3352164, “Discovery of N-(2,4-di-tert-butyl-5-hydroxyphenyl)-4-oxo-1,4-dihydroquinoline-3-carboxamide (VX-770, ivacaftor), a potent and orally bioavailable CFTR potentiator” (J Med Chem, 2014)
